Measured values published in ChEMBL document CHEMBL4513216, “Probing the Open Global Health Chemical Diversity Library for Multistage-Active Starting Points for Next-Generation Antimalarials” (ACS Infect Dis, 2020).

Experiment: Toxicity liver stage against HepG2, at 10uM
Format: cell-based
Design: test concentration 10 uM, cell line HepG2-A16-CD81EGFP
Details: human, HepG2-A16-CD81EGFP cells; read-out: INHIBITION
Method in brief: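 Uninfected HepG2-A16-CD81EGFP cells, 3 × 10^3 per well, 1536-well, plated on prespotted compound at 10 μM final, parasite-free screening media added to match infected plates; puromycin 10 μM positive, DMSO 0.5% negative; run in parallel with 48 h PbLuc assay at 37 °C, 5% CO2; viability by CellTiter-Glo luminescence, normalized to controls.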

Row | Structure (SMILES) | cytotoxicity at 10 µM
1 | O=C(CN1CCCC1)Nc1c2c(cc3c1CCC3)CCC2 | -2.1%
2 | O=C1NCCCCC1Sc1nnc(C2CC2)n1C1CC1 (centres undefined) | -6%
3 | CC(C)c1nc(CSc2nnc(C3CC3)n2CC(N)=O)no1 | -147%
4 | O=C1C[C@@H]2CCN(Cc3ccccc3)C[C@@H]2CCN1C1CCCCC1 | 5.17%
5 | CC(C)(C)C(=O)N1CC[C@H]2NC(=O)N(c3ccc(F)cc3)C(=O)[C@H]21 | -1.72%
6 | CCN(CC)S(=O)(=O)c1ccc2c(c1)N(Cc1cccnc1)C(=O)CS2 | 1.82%
7 | CN(C)c1no[n+]([O-])c1-c1ccccc1 | 15.8%
8 | Cc1c(C2SCC(=O)Nc3c2cnn3C(C)(C)C)cnn1C (centres undefined) | -1.21%
9 | O=C(NC1(c2nc(C3CC3)no2)CCCCC1)c1ccncc1 | -7.12%
10 | O=C(Cn1cccn1)N1CCC(c2nnc(C(F)(F)F)o2)CC1 | -10.8%
11 | Cc1nc(N2CCCC2)nc(C)c1NS(=O)(=O)c1ccccc1F | -3.92%
12 | Cc1ccccc1C(=O)N1CCC2(CCC(C(=O)NCC3CC3)O2)CC1 (centres undefined) | -3.28%
13 | CCn1nnc2c1CCN(S(C)(=O)=O)C2COCc1ccccc1 (centres undefined) | 0.196%
14 | CC(C)CC(=O)N1CCCn2cnc(CNS(C)(=O)=O)c2C1 | -1.22%
15 | CC(=O)N1CCN(C(=O)NC(C)C)CC2(CC(=O)N(C)C2)C1 (centres undefined) | -4.13%
16 | COCC1CC2(CCN(C(=O)c3oc4ccccc4c3C)CC2)CO1 (centres undefined) | -141%
17 | O=C(Cc1csc(-c2ccccc2)n1)N[C@@H](C(=O)O)c1ccccc1 | 6.56%
18 | CC(C)NC(=O)c1nnc2ccc(N3CCOCC3)cc2n1 | 1.86%
19 | CCCc1nc(N2CCSCC2)c2c(n1)c(C)nn2CC | 8.05%
20 | Cc1ccc(CNc2cc(C(=O)N3CCOCC3)nc(C)n2)cc1 | -1.61%
21 | CC(=O)N1CC(C(=O)N2CCCC(Cn3ccnc3C)C2)C1 (centres undefined) | 1.27%
22 | CNc1cc(C2CN(Cc3coc(C)n3)CCO2)nc(C)n1 (centres undefined) | -11.1%

Row | Structure (SMILES) | cytotoxicity at 10 µM
23 | O=C(N[C@@H]1CCC[C@@H](N2CCOCC2)[C@@H]1O)c1cc2ccccc2[nH]1 | -26.9%
24 | CC(C)(C)CC(=O)N1CCC(c2nn(CCN)c3nccnc23)C1 (centres undefined) | -20.9%
25 | O=C(NCC1CC1)c1cc(C2CC2)nc2onc(C3CCCNC3)c12 (centres undefined) | 4.98%
26 | CN(C)C(=O)c1cccc(NC(=O)Cc2cc(F)ccc2F)n1 | -2.64%
27 | CCCN(CCC)C(=O)c1sc(C)nc1C | 3.05%
28 | CCCn1c(NC(=O)CNC(=O)OCC)nc2ccccc21 | -4.41%
29 | CC(=O)N1CCN(c2ccccc2CNc2cncc(C)c2)CC1 | 2.22%
30 | CCC(CC)c1cc(C(=O)N2CCN(CC(N)=O)CC2)on1 | -4.97%
31 | OC1CCN(c2nc(-c3ccccc3)no2)CC1 | -9.57%
32 | CCN(CC)CCn1cc(NC(=O)c2ccccc2OC)cn1 | 7.04%
33 | O=S1(=O)CCC(c2nnc(-c3cnc4onc(C5CC5)c4c3)o2)C1 (centres undefined) | 5.89%
34 | COCCCN(C)c1nc(-c2ccncc2)nc(C)c1C | 2.8%
35 | O=C(CS(=O)(=O)c1cccc[n+]1[O-])NC1CCCc2ccccc21 (centres undefined) | -3.46%
36 | CCc1nnc2n1CCN(C(=O)CCOc1cc(C)ccc1C)C2 | -11.3%
37 | CCOc1cccc(C(C)NC(=O)N2CCC3(CC2)OCCO3)c1 (centres undefined) | 0.322%
38 | CCN(CC)c1ncc(CNC2CCc3nc(C(C)C)nn3C2)s1 (centres undefined) | 4.24%
39 | Cc1cc(F)ccc1S(=O)(=O)N(C)CC(N)=O | 1.38%
40 | CN(CCN1CCOCC1)C(=O)CCc1ccc(C(F)(F)F)cc1 | -1.3%
41 | CNc1cc(N2CCCC2CNCc2cccnc2)ncn1 (centres undefined) | -11.5%
42 | CN(CC(=O)NC(C)(C)C)Cc1nc(-c2ccccc2)c[nH]1 | -2.23%
43 | O=S(=O)(CCO)Cc1ccc(OCC(F)(F)F)cc1 | 2.23%
44 | CN(c1ncnc2c1CCC2)C1CCCN(c2cccnn2)C1 (centres undefined) | 1.72%

Row | Structure (SMILES) | cytotoxicity at 10 µM
45 | CC(=O)N(CCc1ccccc1)CC(=O)NC1(C#N)CC1 | 1.09%
46 | COCCN1CCC(Nc2c(F)cc(C#N)cc2F)CC1 | -5.41%
47 | CC(C)CN(CC(O)c1ccc(F)cc1)C(=O)c1csnn1 (centres undefined) | 2.83%
48 | C[S+]([O-])CCNC(=O)Nc1cc(F)ccc1-n1cccn1 (centres undefined) | -20.9%
49 | CC(Nc1ccc(CCN2CCCCC2)cc1)C(=O)N(C)CCC#N (centres undefined) | 7.61%
50 | O=C(CCc1ccsc1)Nc1cnccc1O | 9.56%
51 | COc1cccc(CN(C)Cc2cccc(C#N)c2)c1OC | -7.82%
52 | O=S(=O)(CCNCc1ccc2c(c1)CCO2)N1CCOCC1 | -9.61%
53 | CN(CCN1CCOCC1)C(=O)CCc1cccc(Cl)c1 | -6.57%
54 | CCc1ccc(C(=O)N2CCC(c3nncn3CC)CC2)cc1 | -2.95%
55 | c1cc(C2CCCN2Cc2nnnn2C2CC2)cs1 (centres undefined) | -8.86%
56 | Cc1nc(CN2CCO[C@@H]3CNCC[C@@H]3C2)cs1 | 4.47%
57 | Cc1ccc(C(=O)N2CCn3c(COCC4CC4)cnc3C2C)s1 (centres undefined) | 5.14%
58 | Cc1ccc(C(F)(F)F)cc1C(=O)N[C@H]1CN(CCO)C[C@@H]1C1CC1 | 0.292%
59 | Nc1nc(CCCNC(=O)c2ccc(C3CCCNC3)cc2)cs1 (centres undefined) | 2.77%
60 | O=C1NCCCC12CCN(S(=O)(=O)N1CCOCC1)C2 (centres undefined) | -1.16%
61 | Cc1nc(O)cc(C2CCN(C(=O)C(C)Cn3nc(C)nc3C)CC2)n1 (centres undefined) | -1.89%
62 | Cc1nc(C2CCNCC2)cc(N(C)CCc2cn[nH]c2)n1 | -1.54%
63 | O=C(CN1CCC2(CCCN(CCO)C2=O)C1)NCCc1ccccc1 (centres undefined) | 0.174%
64 | COc1cccc(CN(C)C(C)c2ccco2)c1OCCn1ccnc1 (centres undefined) | -0.7%
65 | CN(CCCO)c1nc(-c2ccc(C(N)=O)cc2)nc2c1CCNC2 | -2.86%
66 | CCOC(=O)C1CCCN(Cc2c[nH]nc2-c2cc3ccccc3o2)C1 (centres undefined) | 3.16%

Row | Structure (SMILES) | cytotoxicity at 10 µM
67 | COc1c(C)cnc(CN(C)C(=O)c2ccc(C3CCCO3)s2)c1C (centres undefined) | 9.5%
68 | CCCn1c(C)c(CC(=O)NCCOC)c2c1CC(C)(C)CC2=O | -1.01%
69 | CSCCC(O)C(=O)N1CCCN(Cc2cccnc2)CC1 (centres undefined) | 8.2%
70 | CC(Cc1cccnc1)Nc1ncnc2cccc(F)c12 (centres undefined) | 26.3%
71 | O=C(CCc1cc(O)no1)N1CCC(Cc2ccc(F)cc2)CC1 | -0.505%
72 | Cn1ncc(C2CC(=O)NCc3nc4sccn4c32)c1C1CC1 (centres undefined) | -5.01%
73 | CN1CCC(Cc2noc(-c3cn(Cc4ccc(F)cc4)nn3)n2)CC1 | -4.18%
74 | Cc1cc(CC(=O)N2CCN(CC3CC3)[C@@H]3CS(=O)(=O)C[C@@H]32)ccc1F | 5.17%
75 | CC(C)C1CN(c2ncc(F)cn2)CCC(=O)N1Cc1ccc(F)cc1 (centres undefined) | 16.9%
76 | COCC1CCN(C(=O)c2cccc(S(=O)(=O)NCC3(C)COC3)c2)C1 (centres undefined) | 3.82%
77 | Cc1nccnc1N1CC[C@@H](NC(=O)c2cnccn2)[C@H](O)C1 | -11.3%
78 | Cc1cc(C)n(CC2CN(CC(=O)N3CCNC3=O)CCO2)n1 (centres undefined) | -2.38%
79 | Cn1cnc2c1CCN(Cc1csc(Cc3ccccc3)n1)C2 | -5.4%
80 | Cc1ncncc1C(=O)N1CCOC(c2nc(C(C)C)n[nH]2)C1 (centres undefined) | -4.98%
81 | Cc1ccc(NC2CCN(C(=O)CCCc3cccs3)CC2)nn1 | -8.49%
82 | CCOc1cc(C)nc(N2CCN(C(=O)c3cnc[nH]3)CC2)n1 | -11.8%
83 | CC(C)c1ccc(CCC(=O)N2CCOCC2c2ncon2)cc1 (centres undefined) | -4.56%
84 | Cc1nnc2n1CCN(C(C(=O)NC1CC1)c1ccc(F)cc1)C2 (centres undefined) | -6.6%
85 | CCN(CC)C(=O)Cn1ccc2cc(NC(=O)C3CCCCC3)ccc21 | -5.04%
86 | CCc1nc(CN2CCN(C(=O)C3(C#N)CCCC3)CC2)cs1 | 0.38%
87 | CCN1CCN(C2CCN(CC(=O)NCC(F)(F)F)CC2)C1=O | -2.99%
88 | O=C(Nc1ccc(F)cc1)N1CCN(Cc2noc(C3CC3)n2)CC1 | -18.1%

Row | Structure (SMILES) | cytotoxicity at 10 µM
89 | Cc1cc(C)n(CC2CCCN2C(=O)c2cnccn2)n1 (centres undefined) | 6.41%
90 | COCCN1CC(C(=O)NCc2ccnc(-n3cccn3)c2)CC1=O (centres undefined) | -5.07%
91 | O=C1CC(N(C(=O)c2ccc3c(c2)CCC3)C2CC2)C(=O)N1 (centres undefined) | -1.99%
92 | c1ccc(-c2nc(CN3CCOC(Cn4cccn4)C3)no2)cc1 (centres undefined) | 10.1%
93 | COCCc1noc(CNC2CCc3nc(C(C)C)nn3C2)n1 (centres undefined) | 4.28%
94 | O=C(N1CCOCC1)N1CCCC2(CCCNC2)C1 (centres undefined) | 0.817%
95 | O=C([C@H]1CC[C@@H]2[C@@H](CCN2C2CCCC2)O1)N1CCOCC1 | 11.5%
96 | CO[C@H]1CC[C@H]2[C@H]1OCCN2CCOCc1ccccc1 | -114%
97 | Cc1cccc(CN2CCc3cc(C(=O)O)c(N(C)C)nc3CC2)n1 | 3.68%
98 | CN(C)CCN1CCN(Cc2ccco2)Cc2cccnc21 | 1.73%
99 | O=C1CC2(CCN(Cc3ccccn3)C2)CN1c1cncnc1 (centres undefined) | 2.26%
100 | CNC(=O)CN1CCOCC2(C1)CN(C(=O)CC(C)C)CCO2 (centres undefined) | 3.94%
101 | O=C1COC2(CCN(C(=O)C3CC=CC3)CC2)CN1Cc1cccnc1 | 3.27%
102 | COc1ncccc1CN1C[C@@H]2COC[C@]2(COCC(=O)N(C)C)C1 | 7.81%
103 | Cc1nc(CN2CC[C@H](OCC3CC3)[C@@H]2Cc2cccnc2)cs1 | 0.15%
104 | COCCNC(=O)[C@H]1CN(Cc2nccs2)C[C@H]2OCC[C@@H]12 | -11.6%
105 | COc1cc(N2CCC3(CCN(C(=O)c4cccnc4)CC3)C2)ncn1 | -130%
106 | COc1ncccc1CN1CC[C@]2(C[C@@H](OCc3ccccn3)CO2)C1 | 4.96%
107 | Cc1ccc(CN2C[C@@H]3COC[C@@H](CC(=O)N4CCOCC4)[C@@H]3C2)s1 | -2.04%
108 | CN(C)C(=O)N1C[C@H]2CC[C@@H](C1)N(Cc1nnc(-c3ccccc3)o1)C2 | 4.6%
109 | CCC12CN3CC(C)(CN(C1)C3c1[nH]c(=O)[nH]c(=O)c1C)C2=O (centres undefined) | 6.35%
